Results reported in ChEMBL document CHEMBL5696442, “Discovery of type II inhibitors of TGFβ-activated kinase 1 (TAK1) and mitogen-activated protein kinase kinase kinase kinase 2 (MAP4K2)” (J Med Chem, 2015).

Experiments:
[1] = target: Serine/threonine-protein kinase 26 (Homo sapiens) (UniProt Q9P289); assay: Inhibition of MST4 Lys1 labeling site in human Huh-7 cells at 1 uM by KiNativ Profiling analysis relative to control; assay type: cell-based
[2] = target: Mitogen-activated protein kinase kinase kinase 20 (Homo sapiens, UniProt Q9NYL2); assay: Inhibition of ZAK Lys1 labeling site in human A-375 cells at 0.5 uM by KiNativ Profiling analysis relative to control; assay type: cell-based
[3] = target: Serine/threonine-protein kinase B-raf (Homo sapiens, UniProt P15056); assay: Inhibition of BRAF (unknown origin) at 10 uM by Ambit Kinomescan binding assay relative to control
[4] = target: Rho-associated protein kinase 2 (Homo sapiens) (UniProt O75116); assay: Inhibition of ROCK2 Lys2 labeling site in human A-375 cells at 0.05 uM by KiNativ Profiling analysis relative to control; assay type: cell-based
[5] = target: Casein kinase II subunit alpha (Homo sapiens) (UniProt P68400); assay: Inhibition of CK2a1 in human Huh-7 cells at 10 uM by KiNativ Profiling analysis relative to control; assay type: cell-based
[6] = target: T1, Serine/threonine-protein kinase Nek1 (Homo sapiens) (UniProt Q96PY6); assay: Inhibition of NEK1 K2 labeling site in human Huh-7 cells at 1 uM by KiNativ Profiling analysis relative to control; assay type: cell-based
T1 sequence (whole entry): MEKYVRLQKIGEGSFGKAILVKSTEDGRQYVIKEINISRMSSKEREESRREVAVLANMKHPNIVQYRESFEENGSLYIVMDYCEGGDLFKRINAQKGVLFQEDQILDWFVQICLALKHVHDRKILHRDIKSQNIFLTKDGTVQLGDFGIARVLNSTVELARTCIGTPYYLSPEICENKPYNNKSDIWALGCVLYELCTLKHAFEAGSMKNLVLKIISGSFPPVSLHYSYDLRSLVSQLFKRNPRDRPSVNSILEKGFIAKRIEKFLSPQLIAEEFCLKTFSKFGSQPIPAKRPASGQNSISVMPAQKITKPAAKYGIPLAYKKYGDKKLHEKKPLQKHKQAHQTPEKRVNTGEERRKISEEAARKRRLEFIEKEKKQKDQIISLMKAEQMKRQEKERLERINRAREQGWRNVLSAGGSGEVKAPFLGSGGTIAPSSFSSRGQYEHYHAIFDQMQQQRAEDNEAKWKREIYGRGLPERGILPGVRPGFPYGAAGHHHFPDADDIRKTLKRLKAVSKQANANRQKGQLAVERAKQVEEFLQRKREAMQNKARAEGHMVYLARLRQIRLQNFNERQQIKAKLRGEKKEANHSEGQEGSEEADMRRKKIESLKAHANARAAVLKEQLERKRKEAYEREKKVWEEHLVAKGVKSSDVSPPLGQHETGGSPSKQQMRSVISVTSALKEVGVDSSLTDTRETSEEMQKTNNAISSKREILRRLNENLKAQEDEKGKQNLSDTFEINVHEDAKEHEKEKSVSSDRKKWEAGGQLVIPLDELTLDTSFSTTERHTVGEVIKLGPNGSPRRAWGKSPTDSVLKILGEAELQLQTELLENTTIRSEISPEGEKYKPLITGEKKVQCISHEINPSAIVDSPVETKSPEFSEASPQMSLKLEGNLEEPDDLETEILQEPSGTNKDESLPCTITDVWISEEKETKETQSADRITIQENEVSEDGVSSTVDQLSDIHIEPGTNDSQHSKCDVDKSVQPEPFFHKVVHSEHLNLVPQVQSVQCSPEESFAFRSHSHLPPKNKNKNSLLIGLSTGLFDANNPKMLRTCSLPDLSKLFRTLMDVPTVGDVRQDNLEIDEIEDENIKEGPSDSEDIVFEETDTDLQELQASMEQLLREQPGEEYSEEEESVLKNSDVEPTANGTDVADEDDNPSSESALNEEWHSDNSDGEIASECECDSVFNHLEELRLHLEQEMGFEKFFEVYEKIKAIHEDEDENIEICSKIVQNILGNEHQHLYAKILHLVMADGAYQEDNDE

[7] = target: T2, PAN2-PAN3 deadenylation complex subunit PAN3 (Homo sapiens) (UniProt Q58A45); assay: Inhibition of PAN3 KD labeling site in human Huh-7 cells at 1 uM by KiNativ Profiling analysis relative to control; assay type: cell-based
T2 sequence (whole entry): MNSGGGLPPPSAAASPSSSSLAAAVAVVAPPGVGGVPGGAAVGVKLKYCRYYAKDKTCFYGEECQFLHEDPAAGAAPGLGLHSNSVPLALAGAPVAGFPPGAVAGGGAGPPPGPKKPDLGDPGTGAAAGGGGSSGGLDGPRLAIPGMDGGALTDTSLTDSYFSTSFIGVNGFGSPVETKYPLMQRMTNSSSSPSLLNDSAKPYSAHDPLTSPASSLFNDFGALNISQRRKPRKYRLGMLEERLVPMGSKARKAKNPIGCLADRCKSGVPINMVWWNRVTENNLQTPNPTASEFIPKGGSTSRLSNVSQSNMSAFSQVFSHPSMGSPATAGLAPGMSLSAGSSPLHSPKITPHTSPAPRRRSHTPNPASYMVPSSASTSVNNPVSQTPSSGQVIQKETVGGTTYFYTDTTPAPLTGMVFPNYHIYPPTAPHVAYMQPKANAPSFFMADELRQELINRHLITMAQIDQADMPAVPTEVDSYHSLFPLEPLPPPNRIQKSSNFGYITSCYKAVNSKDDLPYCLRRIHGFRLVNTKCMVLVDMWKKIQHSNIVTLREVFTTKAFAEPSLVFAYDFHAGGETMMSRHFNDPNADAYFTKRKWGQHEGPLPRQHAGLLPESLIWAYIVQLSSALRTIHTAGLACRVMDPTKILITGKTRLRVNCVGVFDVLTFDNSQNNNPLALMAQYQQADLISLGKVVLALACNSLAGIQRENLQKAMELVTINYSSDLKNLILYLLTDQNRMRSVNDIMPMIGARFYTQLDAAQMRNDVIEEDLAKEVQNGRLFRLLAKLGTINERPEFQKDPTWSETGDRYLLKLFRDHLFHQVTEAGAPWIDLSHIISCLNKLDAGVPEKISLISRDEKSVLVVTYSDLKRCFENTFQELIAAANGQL

[8] = target: Phosphatidylinositol 4-kinase alpha (Homo sapiens) (UniProt P42356); assay: Inhibition of PIK4CA ATP labeling site in human Huh-7 cells at 1 uM by KiNativ Profiling analysis relative to control; assay type: cell-based
[9] = target: Ribosomal protein S6 kinase alpha-3 (Homo sapiens) (UniProt P51812); assay: Inhibition of RSK2 domain1 Lys2 labeling site harbouring DLKPENILLDEEGHIKLTDFGLSK in human A-375 cells at 5 uM by KiNativ Profiling analysis relative to control; assay type: cell-based
In short: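 Live A375 melanoma cells treated with compound at 5 or 0.5 μM, then lysed. Lysate kinases were labeled with a lysine-reactive ATP or ADP-biotin probe. Inhibition was read as protection of labeling sites from the probe.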

[10] = system: Receptor-type tyrosine-protein kinase FLT3 (Homo sapiens), P36888 [D835Y]; assay: Inhibition of FLT3 D835Y mutant (unknown origin) at 1 uM by Ambit Kinomescan binding assay relative to control; values are per cent of control

Sequence of Rho-associated protein kinase 2 (Homo sapiens) (O75116 whole entry, looked up): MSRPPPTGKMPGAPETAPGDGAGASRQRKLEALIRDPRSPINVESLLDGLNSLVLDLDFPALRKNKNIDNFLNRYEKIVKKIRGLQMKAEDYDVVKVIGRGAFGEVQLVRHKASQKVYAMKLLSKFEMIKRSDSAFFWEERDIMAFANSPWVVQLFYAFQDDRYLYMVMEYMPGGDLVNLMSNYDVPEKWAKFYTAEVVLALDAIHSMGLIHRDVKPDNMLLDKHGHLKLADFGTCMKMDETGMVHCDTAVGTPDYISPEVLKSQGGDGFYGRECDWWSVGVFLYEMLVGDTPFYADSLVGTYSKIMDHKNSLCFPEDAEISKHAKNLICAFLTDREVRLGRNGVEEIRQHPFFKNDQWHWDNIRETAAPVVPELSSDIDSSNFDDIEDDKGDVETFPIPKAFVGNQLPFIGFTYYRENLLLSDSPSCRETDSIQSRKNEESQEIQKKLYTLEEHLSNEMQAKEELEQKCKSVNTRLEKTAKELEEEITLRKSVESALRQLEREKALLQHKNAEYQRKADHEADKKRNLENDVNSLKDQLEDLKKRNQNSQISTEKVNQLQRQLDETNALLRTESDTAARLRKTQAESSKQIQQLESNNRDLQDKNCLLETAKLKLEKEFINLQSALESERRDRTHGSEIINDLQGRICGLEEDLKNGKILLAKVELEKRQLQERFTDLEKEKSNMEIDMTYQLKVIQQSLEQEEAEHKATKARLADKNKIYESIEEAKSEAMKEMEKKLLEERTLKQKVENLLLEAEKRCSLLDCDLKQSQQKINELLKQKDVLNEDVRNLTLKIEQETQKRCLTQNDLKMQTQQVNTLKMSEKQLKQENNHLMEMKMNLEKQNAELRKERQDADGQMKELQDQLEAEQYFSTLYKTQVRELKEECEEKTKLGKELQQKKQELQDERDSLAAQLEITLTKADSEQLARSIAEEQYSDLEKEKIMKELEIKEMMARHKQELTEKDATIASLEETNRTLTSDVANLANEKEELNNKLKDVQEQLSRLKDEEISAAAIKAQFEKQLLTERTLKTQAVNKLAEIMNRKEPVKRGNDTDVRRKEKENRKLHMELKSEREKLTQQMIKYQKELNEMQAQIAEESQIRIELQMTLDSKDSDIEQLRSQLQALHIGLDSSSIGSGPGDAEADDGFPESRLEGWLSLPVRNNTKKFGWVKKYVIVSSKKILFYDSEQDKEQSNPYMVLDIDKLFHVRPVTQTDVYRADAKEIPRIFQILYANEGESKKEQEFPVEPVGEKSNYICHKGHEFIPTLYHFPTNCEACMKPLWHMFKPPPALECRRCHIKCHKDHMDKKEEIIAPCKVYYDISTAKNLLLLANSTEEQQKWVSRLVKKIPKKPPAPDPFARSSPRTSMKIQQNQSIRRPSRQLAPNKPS
Sequence of Serine/threonine-protein kinase B-raf (P15056 whole entry): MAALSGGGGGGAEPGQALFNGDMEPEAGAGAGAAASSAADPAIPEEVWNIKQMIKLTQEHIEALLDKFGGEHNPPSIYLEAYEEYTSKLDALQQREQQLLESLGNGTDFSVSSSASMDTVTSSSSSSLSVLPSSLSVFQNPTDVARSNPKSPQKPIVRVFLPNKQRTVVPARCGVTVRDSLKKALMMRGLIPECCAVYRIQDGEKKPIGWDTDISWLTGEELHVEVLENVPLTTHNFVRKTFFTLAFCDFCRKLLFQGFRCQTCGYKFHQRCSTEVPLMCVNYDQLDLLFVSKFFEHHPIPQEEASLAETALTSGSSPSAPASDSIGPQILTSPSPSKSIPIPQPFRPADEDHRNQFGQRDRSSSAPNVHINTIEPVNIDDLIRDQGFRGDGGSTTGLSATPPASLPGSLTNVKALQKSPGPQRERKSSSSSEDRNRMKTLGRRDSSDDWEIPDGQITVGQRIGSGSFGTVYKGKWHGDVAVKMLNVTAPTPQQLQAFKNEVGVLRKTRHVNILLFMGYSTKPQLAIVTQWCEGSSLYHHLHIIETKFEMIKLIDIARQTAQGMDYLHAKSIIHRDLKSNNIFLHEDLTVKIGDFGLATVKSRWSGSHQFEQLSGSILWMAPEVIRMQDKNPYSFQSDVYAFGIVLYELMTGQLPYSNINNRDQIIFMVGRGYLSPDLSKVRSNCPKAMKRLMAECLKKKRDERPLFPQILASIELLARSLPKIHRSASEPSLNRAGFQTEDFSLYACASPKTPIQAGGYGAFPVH
Sequence of Casein kinase II subunit alpha (Homo sapiens) (P68400 whole entry, looked up): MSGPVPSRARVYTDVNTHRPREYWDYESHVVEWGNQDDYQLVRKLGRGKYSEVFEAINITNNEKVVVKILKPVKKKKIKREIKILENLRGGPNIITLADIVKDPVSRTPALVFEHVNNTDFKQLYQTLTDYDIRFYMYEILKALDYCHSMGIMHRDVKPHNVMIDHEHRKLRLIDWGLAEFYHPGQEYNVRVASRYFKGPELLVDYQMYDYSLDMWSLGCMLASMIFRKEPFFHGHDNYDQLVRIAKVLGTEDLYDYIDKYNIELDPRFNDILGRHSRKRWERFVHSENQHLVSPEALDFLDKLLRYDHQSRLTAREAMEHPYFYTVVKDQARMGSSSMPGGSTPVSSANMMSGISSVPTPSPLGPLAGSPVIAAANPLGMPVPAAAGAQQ
Sequence of Phosphatidylinositol 4-kinase alpha (Homo sapiens) (P42356 whole entry, looked up, the tested form may be a part): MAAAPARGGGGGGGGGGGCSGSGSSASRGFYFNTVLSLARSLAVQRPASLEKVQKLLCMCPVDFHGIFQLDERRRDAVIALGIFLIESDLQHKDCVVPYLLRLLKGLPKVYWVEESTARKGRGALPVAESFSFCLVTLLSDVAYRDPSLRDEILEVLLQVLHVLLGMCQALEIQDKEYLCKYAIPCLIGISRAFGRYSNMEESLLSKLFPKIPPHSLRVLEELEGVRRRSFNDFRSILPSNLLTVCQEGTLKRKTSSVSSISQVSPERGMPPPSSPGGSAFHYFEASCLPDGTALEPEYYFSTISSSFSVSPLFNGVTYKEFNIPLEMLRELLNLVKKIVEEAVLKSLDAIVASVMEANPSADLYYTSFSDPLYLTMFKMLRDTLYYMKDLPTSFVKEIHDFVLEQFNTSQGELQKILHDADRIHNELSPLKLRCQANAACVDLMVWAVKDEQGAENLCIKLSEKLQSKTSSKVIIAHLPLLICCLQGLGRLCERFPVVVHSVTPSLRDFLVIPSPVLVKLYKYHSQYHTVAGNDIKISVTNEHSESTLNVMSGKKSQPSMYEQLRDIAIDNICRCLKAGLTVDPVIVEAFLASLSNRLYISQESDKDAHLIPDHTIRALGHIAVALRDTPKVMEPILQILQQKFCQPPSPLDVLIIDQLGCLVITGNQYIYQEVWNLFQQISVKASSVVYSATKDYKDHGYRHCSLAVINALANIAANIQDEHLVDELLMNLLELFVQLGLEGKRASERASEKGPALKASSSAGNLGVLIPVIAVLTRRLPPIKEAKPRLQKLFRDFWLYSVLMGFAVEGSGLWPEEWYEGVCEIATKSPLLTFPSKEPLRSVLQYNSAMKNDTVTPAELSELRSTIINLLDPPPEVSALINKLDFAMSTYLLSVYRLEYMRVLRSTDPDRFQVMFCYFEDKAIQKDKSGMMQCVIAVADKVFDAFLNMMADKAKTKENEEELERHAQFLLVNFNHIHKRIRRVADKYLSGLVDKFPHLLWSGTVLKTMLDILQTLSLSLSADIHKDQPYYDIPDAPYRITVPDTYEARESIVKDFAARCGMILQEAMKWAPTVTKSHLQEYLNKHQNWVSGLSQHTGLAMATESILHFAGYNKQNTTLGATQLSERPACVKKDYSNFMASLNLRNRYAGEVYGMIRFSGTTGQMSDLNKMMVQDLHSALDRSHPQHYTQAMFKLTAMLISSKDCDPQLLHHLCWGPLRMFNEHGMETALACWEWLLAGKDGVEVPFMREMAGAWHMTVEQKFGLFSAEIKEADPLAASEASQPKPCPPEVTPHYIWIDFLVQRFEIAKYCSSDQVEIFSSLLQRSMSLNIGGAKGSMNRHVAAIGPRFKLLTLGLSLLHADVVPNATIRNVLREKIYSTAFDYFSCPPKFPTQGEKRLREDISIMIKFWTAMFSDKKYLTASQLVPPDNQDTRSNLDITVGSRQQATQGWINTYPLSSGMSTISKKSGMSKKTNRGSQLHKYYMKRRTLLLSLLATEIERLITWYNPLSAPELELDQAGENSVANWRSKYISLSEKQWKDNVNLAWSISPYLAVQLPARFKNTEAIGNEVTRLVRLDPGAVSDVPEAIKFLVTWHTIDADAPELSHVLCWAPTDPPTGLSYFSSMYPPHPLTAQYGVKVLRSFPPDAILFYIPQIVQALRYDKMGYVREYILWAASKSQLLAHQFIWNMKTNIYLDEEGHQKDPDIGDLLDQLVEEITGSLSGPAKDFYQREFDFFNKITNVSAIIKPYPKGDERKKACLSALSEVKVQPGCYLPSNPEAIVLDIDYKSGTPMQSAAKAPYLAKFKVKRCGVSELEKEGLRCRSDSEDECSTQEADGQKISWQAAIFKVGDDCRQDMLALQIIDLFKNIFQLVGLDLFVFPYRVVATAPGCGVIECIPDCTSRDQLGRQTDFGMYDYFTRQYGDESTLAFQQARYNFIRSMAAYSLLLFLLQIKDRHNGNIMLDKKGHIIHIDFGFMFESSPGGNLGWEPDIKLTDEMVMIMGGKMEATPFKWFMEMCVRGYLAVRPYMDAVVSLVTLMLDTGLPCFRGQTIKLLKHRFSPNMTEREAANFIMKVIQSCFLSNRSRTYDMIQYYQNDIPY
Sequence of Serine/threonine-protein kinase 26 (Homo sapiens) (Q9P289 2-416 limits assumed): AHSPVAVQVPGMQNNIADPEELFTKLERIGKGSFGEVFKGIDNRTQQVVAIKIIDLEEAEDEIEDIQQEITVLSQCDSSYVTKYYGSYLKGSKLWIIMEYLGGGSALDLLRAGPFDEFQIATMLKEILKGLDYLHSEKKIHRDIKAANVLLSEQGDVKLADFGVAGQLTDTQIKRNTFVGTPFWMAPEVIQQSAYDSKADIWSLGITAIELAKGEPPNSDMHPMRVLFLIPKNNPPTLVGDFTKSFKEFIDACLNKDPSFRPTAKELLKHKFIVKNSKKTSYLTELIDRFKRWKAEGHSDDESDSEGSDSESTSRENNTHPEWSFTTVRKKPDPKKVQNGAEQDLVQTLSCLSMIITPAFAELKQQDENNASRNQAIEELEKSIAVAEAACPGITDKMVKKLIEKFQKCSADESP

In the case of CNc1cc(Oc2cc(C(=O)Nc3cc(N4CCN(C)CC4)cc(C(F)(F)F)c3)ccc2C)ncn1, the inhibition [1] is reported as 41.9%.
Molecule CCN1CCN(Cc2ccc(NC(=O)c3ccc(C)c(Oc4ccnc5[nH]ccc45)c3)cc2C(F)(F)F)CC1 has an inhibition [2] of 93%, an inhibition [3] of 9.1% and an inhibition [4] of 6%. The inhibition [5] was 12.3%, the inhibition [6] was -5.8% and the inhibition [7] was 13.4%. It also gave an inhibition [8] of 3.5%.
CCN1CCN(Cc2ccc(NC(=O)c3ccc(C)c(/C=C/c4cnc5[nH]ccc5c4OC)c3)cc2C(F)(F)F)CC1 showed an inhibition [9] of -4.9% and a residual activity [10] of 6.8%.
